Article PMC8359308 (Clinical Pharmacology in Drug Development, 2020)
Like-named read-outs stand apart in the source and are kept apart here.

Tests used:
[1] = format: in vivo, human; conditions: for AUC(0-inf) / AUC(0-t) / Tmax: po, total glasdegib; for AUC(0-inf): AUCinf; for AUC(0-inf) / AUC(0-t) / Tmax / CL/F, total glasdegib / Cmax, total glasdegib: single oral 100 mg, fasted; for AUC(0-t): AUClast; for Tmax: median (range)
Summary of the method: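 Single oral 100 mg tablet dose of test compound after ≥10 h fast, with about 240 mL water and no food for 4 h. Plasma drawn predose and 1–120 h post-dose, total drug measured by validated LC-MS/MS. AUCinf (AUClast + Clast/kel, linear/log trapezoidal) and observed Cmax came from noncompartmental analysis. Log-transformed values were compared by one-way ANOVA (unequal variance), giving adjusted GMR versus normal-function controls with 90% CI.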

[2] = Phase I single-dose pharmacokinetics of unbound plasma glasdegib; format: in vivo, human; conditions: single oral 100 mg, fasted
Summary of the method: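 Single oral 100 mg tablet with about 240 mL water after a fast of at least 10 h, with no food for 4 h post-dose. Unbound samples were taken predose and at 1, 2 and 4 h. K2EDTA plasma was dialysed against PBS to equilibrium (6 h). Sertraline (300 ng/mL) served as positive control and glasdegib (100 ng/mL) as dialysis QC. Samples were read by LC-MS/MS (LLQ 1 ng/mL). Unbound parameters = fu × total noncompartmental values.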

[3] = Unbound fraction in plasma by equilibrium dialysis; format: in vitro ADME, human; conditions: for f u (fraction of unbound drug in plasma): geometric mean (%CV); for f u in plasma: statistic not given
[4] = Safety assessment after single oral 100 mg dose; format: in vivo, human; conditions: all 24 participants
Summary of the method: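 Participants were confined from day -1 through day 6, with telephone follow-up 28–35 days post-dose. AEs, laboratory values, physical examination, vital signs, ECGs and concomitant medications were monitored throughout. AEs were treatment-emergent if onset or worsening came after dosing and before follow-up, and were coded with MedDRA 22.0. Baseline was the last predose measurement. Analysis was descriptive.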

[5] = cited from earlier work
[6] = ketoconazole coadministered versus glasdegib alone; cited from earlier work
[7] = rifampin coadministered versus glasdegib alone; cited from earlier work
[8] = food with high calories and high fat content or concurrent rabeprazole; cited from earlier work
[9] = test system: cytochrome P450 (CYP) 3A4/5; conditions: human hepatocytes, reaction phenotyping; cited from earlier work
[10] = mostly normal hepatic function or mild hepatic impairment; cited from earlier work
[11] = human, plasma, 100 mg, moderate hepatic impairment (n = 8), arithmetic mean ± SD
[12] = human, plasma, 100 mg, moderate hepatic impairment (n = 8), geometric mean (%CV)
[13] = human, plasma, 100 mg, normal hepatic function (n = 8), arithmetic mean ± SD
[14] = human, plasma, 100 mg, normal hepatic function (n = 8), geometric mean (%CV)
[15] = human, plasma, 100 mg, severe hepatic impairment (n = 8), arithmetic mean ± SD
[16] = human, plasma, 100 mg, severe hepatic impairment (n = 8), geometric mean (%CV)
[17] = severe hepatic impairment cohort
[18] = moderate hepatic impairment (n = 8), arithmetic mean ± SD
[19] = moderate hepatic impairment (n = 8), geometric mean (%CV)
[20] = normal hepatic function (n = 8), arithmetic mean ± SD
[21] = normal hepatic function (n = 8), geometric mean (%CV)
[22] = severe hepatic impairment (n = 8), arithmetic mean ± SD
[23] = severe hepatic impairment (n = 8), geometric mean (%CV)

CN1CC[C@@H](NC(=O)Nc2ccc(C#N)cc2)C[C@@H]1c1nc2ccccc2[nH]1 [glasdegib]
half-life ([1]; human, plasma, oral, 100 mg, mean terminal half-life, range across all hepatic function groups): 18.4 to 20.7 h | AUC(0-inf) [1, 11]: 12300 ± 3500 ng·h/mL | AUC(0-inf) [1, 12]: 11900 ng·h/mL | AUC(0-inf) [1, 13]: 11900 ± 6100 ng·h/mL | AUC(0-inf) [1, 14]: 10700 ng·h/mL | AUC(0-inf) [1, 15]: 8660 ± 3130 ng·h/mL | AUC(0-inf) [1, 16]: 8110 ng·h/mL | AUC(0-t) [1, 11]: 12200 ± 3460 ng·h/mL | AUC(0-t) [1, 12]: 11800 ng·h/mL | AUC(0-t) [1, 13]: 11800 ± 6080 ng·h/mL | AUC(0-t) [1, 14]: 10600 ng·h/mL | AUC(0-t) [1, 15]: 8480 ± 3100 ng·h/mL | AUC(0-t) [1, 16]: 7940 ng·h/mL | Tmax ([1]; human, plasma, 100 mg, moderate hepatic impairment (n = 8)): 2.5 h | Tmax ([1]; human, plasma, 100 mg, normal hepatic function (n = 8)): 1.5 h | Tmax ([1]; human, plasma, 100 mg, severe hepatic impairment (n = 8)): 1 h | reduction in AUCinf versus normal hepatic function, total glasdegib [1, 17]: 24% | reduction in Cmax versus normal hepatic function, total glasdegib [1, 17]: 42% | CL/F, total glasdegib [1, 18]: 8.8 ± 2.8 L/h | Cmax, total glasdegib [1, 18]: 899.8 ± 215.7 ng/mL | CL/F, total glasdegib [1, 19]: 8.4 (31) L/h | Cmax, total glasdegib [1, 19]: 875.9 (26) ng/mL | CL/F, total glasdegib [1, 20]: 10.2 ± 4.3 L/h | Cmax, total glasdegib [1, 20]: 989.9 ± 373.1 ng/mL | CL/F, total glasdegib [1, 21]: 9.3 (49) L/h | Cmax, total glasdegib [1, 21]: 924.4 (43) ng/mL | CL/F, total glasdegib [1, 22]: 13.3 ± 5.8 L/h | Cmax, total glasdegib [1, 22]: 612.0 ± 342.8 ng/mL | CL/F, total glasdegib [1, 23]: 12.3 (42) L/h | Cmax, total glasdegib [1, 23]: 536.3 (59) ng/mL | CLu/F, unbound glasdegib [2, 18]: 104.6 ± 34.6 L/h | CLu/F, unbound glasdegib [2, 19]: 100.2 (31) L/h | CLu/F, unbound glasdegib [2, 20]: 124.7 ± 43.5 L/h | CLu/F, unbound glasdegib [2, 21]: 118.4 (35) L/h | CLu/F, unbound glasdegib [2, 22]: 111.9 ± 58.1 L/h | CLu/F, unbound glasdegib [2, 23]: 101.6 (47) L/h | f u (fraction of unbound drug in plasma) ([3]; moderate hepatic impairment (n = 8)): 0.08 (7) | f u in plasma ([3]; moderate hepatic impairment group): 0.08 | f u (fraction of unbound drug in plasma) ([3]; normal hepatic function (n = 8)): 0.08 (16) | f u in plasma ([3]; normal hepatic function cohort): 0.08 | f u (fraction of unbound drug in plasma) ([3]; severe hepatic impairment (n = 8)): 0.12 (15) | f u in plasma ([3]; severe hepatic impairment group): 0.12 | higher f u compared with the normal function cohort ([3]; severe impairment cohort): 50% | clinically significant changes in laboratory values, vital signs, or ECGs [4]: no clinically significant changes in vital signs or ECGs | deaths, serious AEs, severe treatment-emergent AEs, discontinuations [4]: no deaths, serious AEs, severe treatment‐emergent AEs, discontinuations from the study | dose proportionality of pharmacokinetics [5]: linear dose‐proportional pharmacokinetics | mean half-life ([5]; clinical dose of 100 mg once daily): 17.4 h | unbound in plasma ([5]; plasma protein binding, moderately to highly bound): < 10% | increase in glasdegib AUCinf [6]: 2.4 fold | increase in glasdegib Cmax [6]: 1.4 fold | decrease in glasdegib AUCinf [7]: approximately 70% | decrease in glasdegib Cmax [7]: 35% | effect on glasdegib exposure [8]: minimal effect | enzyme in glasdegib biotransformation [9]: major enzyme | baseline hepatic function as covariate for variation in glasdegib PK [10]: not a statistically significant covariate
